Data on 3 substances can be found in article PMC11871391 (Journal of Diabetes Investigation, 2024).

In series [1] the test system is Japanese individuals with type 1 diabetes. The experiment in a line: Safety evaluation during treatment periods. The series is classed as in vivo, human. Particulars: Japanese T1D; for rate of nocturnal Level 2 hypoglycemia / rate of overall Level 2 hypoglycemia (plasma glucose <3.0 mmol/L): glucose clamps excluded; for rate of overall Level 2 hypoglycemia (plasma glucose <3.0 mmol/L): from SMPG. Put shortly: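 Randomized crossover in Japanese adults with T1D: once-weekly test insulin for 8 weeks and once-daily glargine U100 for 14 days, both with bolus aspart. Safety covered AEs, vital signs, ECG, physical exam and laboratory tests, with clinically significant findings recorded as AEs. Hypoglycemia (Level 2, <3.0 mmol/L; Level 3, severe) and hyperglycemia (>16.7 mmol/L) were identified from SMPG. Events were expressed per patient-year of exposure and summarized descriptively.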

The test system of the next series is individuals with T1D. Particulars: trials with degludec in T1D; cited from earlier work.
Series [2] is classed as in vivo, human. Particulars: weekly dosing interval at steady state, Japanese T1D. In outline: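 Japanese adults (20–64 y) with T1D got subcutaneous thigh doses once weekly around 20:00 for 8 weeks. The constant weekly dose was seven times the run-in daily glargine U100 dose, with glargine top-up in weeks 1–2. Blood was sampled from the first dose to 35 days after the last. Total serum drug (albumin-bound plus unbound) was measured by validated specific immunoassay. AUC was by linear trapezoid over 0–168 h; t½ was log(2)/λz by linear regression.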

Series [3] has as its system Japanese individuals with type 1 diabetes. The series is classed as in vivo, human. Particulars: weekly dosing interval at steady state, Japanese T1D. Put shortly:
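Steady-state clamps (target 6.7 mmol/L) ran 24–48 h and 150–168 h after the final weekly dose. Before the clamp, glucose had to stay within ±20% from 60 to 30 min prior, within ±10% in the last 30 min, and fluctuate ≤0.3 mmol/L in the final 10 min. GIR was Loess-smoothed (factor 0.25). A per-participant PK/PD model simulated the daily effect across the full week.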

For series [4] the following is noted: White individuals; cited from earlier work.
In the next series the test system is insulin receptor. Particulars: cited from earlier work.

Turning to “insulin glargine U100 [reference compound]”, in series [1], the “rate of hyperglycemia (plasma glucose >16.7 mmol/L)” value worked out at 36.5 episodes per PYE, the “severe (Level 3) hypoglycemic episodes” value is “no severe (Level 3) hypoglycemic episodes”, the “rate of nocturnal Level 2 hypoglycemia” value was 9.4 episodes per PYE and the “rate of overall Level 2 hypoglycemia (plasma glucose <3.0 mmol/L)” value amounted to 30.6 episodes per PYE.
For insulin degludec, the “rate of clinically significant or severe hypoglycemia previously reported” value in the series on individuals with T1D is 42.5–88.3 episodes per PYE.
Regarding insulin icodec, in series [2], the “day of maximum exposure” value is listed as “Day 1”. The “day of maximum glucose-lowering effect” value in series [3] is recorded as “Day 2”. In series [1], the “rate of hyperglycemia (plasma glucose >16.7 mmol/L)” value was 33.6 episodes per PYE, the “severe (Level 3) hypoglycemic episodes” value is given as “no severe (Level 3) hypoglycemic episodes”, the “rate of nocturnal Level 2 hypoglycemia” value turned out to be 7.8 episodes per PYE and the “rate of overall Level 2 hypoglycemia (plasma glucose <3.0 mmol/L)” value stood at 37.3 episodes per PYE. Besides, in series [4], the half-life entry is recorded as “approximately 1 week”. In addition, in the series with insulin receptor, the “affinity for the insulin receptor” value is “low affinity”.
